OX1R antag-1 = blocks the human orexin 1 receptor | CHO/OX1R cells, Fluo-8 calcium fluorescence, orexin A | inhibition, % at 5 µM | hit rate 0.43% among 330,000 | O43613 | AID 434989;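 active = inhibition above its plate's threshold, mean inhibition of all tested compounds on the plate plus 3 SD, cut at about 37% in these data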;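 also: 0% = orexin A challenge wells and 100% = SB-334867-A antagonist wells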
Target sequence (O43613 whole entry, looked up): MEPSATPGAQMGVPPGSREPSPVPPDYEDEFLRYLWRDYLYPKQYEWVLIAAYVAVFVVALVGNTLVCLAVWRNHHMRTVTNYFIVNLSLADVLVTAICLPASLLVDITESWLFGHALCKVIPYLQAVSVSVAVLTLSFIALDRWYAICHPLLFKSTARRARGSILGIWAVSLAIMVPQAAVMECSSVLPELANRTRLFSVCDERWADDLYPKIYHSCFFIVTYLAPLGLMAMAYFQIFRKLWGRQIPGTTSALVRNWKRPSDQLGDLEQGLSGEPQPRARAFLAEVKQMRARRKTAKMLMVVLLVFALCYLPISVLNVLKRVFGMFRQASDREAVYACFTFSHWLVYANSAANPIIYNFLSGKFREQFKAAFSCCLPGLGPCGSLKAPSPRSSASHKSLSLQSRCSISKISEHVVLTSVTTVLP
V1aR counter = activates human V1a receptor in oxytocin agonist counter-screen; P37288; activation, % at 3 µM; hit rate 0.25% among 320,000; CHO-V1R cells, Fluo-8 calcium fluorescence, agonist mode; 0% DMSO, 100% 3 nM vasopressin;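 active = activation above the mean activation of all tested compounds plus 3 SD, per screening run, cut at about 20% in these data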;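 also: signal is peak over basal fluorescence ratio across a 100 second FLIPR read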
OXTR potentiate = human OXTR potentiation; activation, % at 3 µM; hit rate 0.061% among 320,000; CHO-OTR cells, Fluo-8 calcium fluorescence, potentiator mode; 0% = oxytocin EC15, 100% = EC100; P30559;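 active = activation above that plate's cutoff, the mean activation of tested compounds plus 3 SD, cut at about 6.6% in these data, passing the limit was not always enough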;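 also: 100% uses oxytocin at 75 nM as the full agonist control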
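System: human OTR in CHO cells; Also added: sub-maximal oxytocin, roughly EC15; Timing: compound 6 min at room temperature before oxytocin, 100 s read; Technique: Fluo-8 intracellular calcium fluorescence, ex 470-495, em 515-575 nm; Controls: oxytocin EC15 low and EC100 high; Replication: singlicate.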
OXTR ag = activates the human oxytocin receptor | CHO-OTR cells, Fluo-8 calcium fluorescence; normalized: DMSO 0%, oxytocin 100% | activation, % at 3 µM | hit rate 0.32% among 320,000 | AID 2435;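 active = activation above the mean of all tested compounds plus 3 SD, cutoff set per screening run, cut at about 20% in these data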;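 also: peak over basal fluorescence ratio from a 100 s FLIPR kinetic read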
CHO parental Ca = counter-screen for OX1R antagonists: effect in parental CHO cells; hit rate 0.63% among 330,000; AID 463079; inhibition, % at 5.6 µM; parental CHO-K1, ATP-induced calcium, Fluo-8 fluorescence;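 active = inhibition above that plate's mean sample inhibition plus 3 SD, cut at about 26% in these data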;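 also: 0% = ATP-challenged DMSO wells and 100% = DMSO wells without ATP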
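Material: parental CHO cells / Compound: single nominal dose of 5.6 µM per compound / Signal: Fluo-8 fluorescence / Replicates: singlicate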
OX1R antag-2 = antagonists of human orexin 1 receptor (OX1R). O43613. OX1R-expressing cells, FRET antagonist read-out. inhibition, % at 6.6 µM. hit rate 1.8% among 330,000; in the data active = inhibition mostly above about 38%, no sharp cut-off; inactive = mostly below about 40%;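 also: 0% = agonist challenge alone and 100% = reference antagonist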
* hit, by the source's call. Most compounds without a hit are left out; they make up all but 2.7% or so of the library.

SMILES	OX1R antag-1	V1aR counter	OXTR potentiate	OXTR ag	CHO parental Ca	OX1R antag-2
O=C(CCCOc1ccc(Cl)cc1Cl)NCCc1ccccn1	-17.5	0.6	-5.9	-0.4	-19.1	-19.9
Cc1cccn2c(=O)c3cc(C(=O)NCC4CCCO4)c(=N)n(C4CCCCC4)c3nc12 (configuration not stated)	-21.5	0.2	-10.4	-1.3	-23.8	43.9*
Cn1cccc1/C=N/n1c(-c2ccc(Cl)cc2Cl)n[nH]c1=S	20.2	21.1*	-23.4	25.8*	-9.6	29.6
O=C(COc1ccccc1)NNc1c2ccccc2nc2ccccc12	-10.0	2.2	-19.3	-1.0	2.3	85.7*
O=C(Nc1ncc(S(=O)(=O)c2ccc([N+](=O)[O-])cc2)s1)c1ccccc1F	53.6*	41.4*	-8.5	33.0*	39.0*	31.3
CCc1cccc2c(C(=O)Cn3nnc(-c4ccc(OC)c(OC)c4)n3)c[nH]c12	68.9*	18.7	-21.1	17.7	41.9*	45.4*
CSc1cccc(NC(N)=O)c1	-9.3	0.3	2.4	0.9	6.5	1.2
Cc1ccc(CNC(=O)c2cc3ccccc3oc2=O)cc1	-11.3	0.3	-5.0	-0.7	2.8	46.7
Cc1cc(C(=O)COC(=O)c2ccc(N)c([N+](=O)[O-])c2)c(C)n1-c1ccc2c(c1)OCO2	3.9	5.4	-13.3	4.2	23.7	47.2*
CC1CCCC(NC(=O)COC(=O)COc2ccc(Br)cc2)C1C (configuration not stated)	-7.6	1.5	-6.5	1.3	-5.3	-5.5
COc1ccc(CCNC(=O)c2ccc(Cl)c(S(=O)(=O)N3CCCCCC3)c2)cc1	46.3*	9.3	-9.6	8.1	26.8*	15.3
O=c1nc2n(c3ccc([N+](=O)[O-])cc13)CCCCC2	0.1	0.0	-6.5	0.5	-2.5	58.6*
COC(=O)c1cccc(NC(=O)/C=C/c2ccc3c(c2)OCO3)c1	-1.6	0.9	-2.4	-0.4	-4.6	51.8*
O=[N+]([O-])C1C(c2ccccc2)=NOC1c1ccccc1O (configuration not stated)	-10.7	0.5	-1.0	2.3	7.5	12.0
CC(C)N(Cc1ccccc1)C(=O)C1CCCN(c2ncnc3c2nc2n3CCCCC2)C1 (configuration not stated)	-39.0	1.9	-8.8	0.8	-23.0	16.2
Nc1c(Cl)ncnc1N/N=C/c1ccccn1	0.9	1.1	-2.4	2.2	-5.6	91.6*
CN1/C(=C\C(=O)COC(=O)c2ccco2)C(C)(C)c2ccccc21	-5.7	2.0	-21.6	0.7	-3.8	32.3
COc1ccc([C@@H]2CC=C(C(=O)O)[C@H](c3cccc(Cl)c3)N2S(=O)(=O)c2ccc(Cl)cc2)cc1	7.7	-0.4	-22.2	-1.9	-12.5	61.9*
CS(=O)(=O)N(Cc1ccc(Cl)cc1)c1ccc(C(=O)N2CCN(c3ccccc3)CC2)cc1	24.4	10.8	-20.2	13.9	33.7*	4.5
N#Cc1c(NC(=O)c2ccco2)sc2c1CCC2	-4.3	0.8	1.7	1.5	9.6	18.2
CSc1ccc(-c2cc(=O)c3ccccc3o2)cc1	38.0	-0.9	-10.9	-1.7	-14.1	67.6*
O=C(CCC(=O)c1cccs1)NCc1ccccc1Cl	18.1	1.0	9.9	0.1	-10.0	8.9
O=C(O)COc1ccccc1/C=C1\SC(=S)N(NC(=O)c2ccccc2O)C1=O	-4.1	1.7	-5.1	1.5	-14.0	28.1
Cn1c(=O)c(C(=O)NNC(=O)c2ccccc2Br)c(O)c2ccccc21	-38.5	2.2	-5.4	-0.1	-23.4	26.2
Cc1ccc(NC(=O)CCNC(=O)c2ccc(Br)cc2)cc1S(=O)(=O)N1CCCCCC1	-35.3	-0.7	-4.2	-1.2	-42.9	16.9
COCc1ccc(C(=O)N2CCCC(Nc3ccc4c(c3)OCCO4)C2)o1 (configuration not stated)	-22.9	0.4	1.2	-0.5	-10.7	9.4
CC(=O)c1ccccc1C(=O)N1CCCC(C(=O)c2ccc(C(F)(F)F)cc2)C1 (configuration not stated)	-19.3	8.9	-9.4	4.6	-19.9	16.9
COc1cc2c(cc1OC)n(CC(=O)NC1CCCCCC1)n1c(C)cc(=O)nc21	-20.1	0.6	-1.1	-1.0	-13.4	7.1

From PubChem BioAssay
